Measured values: paper PMC10187107 (Journal of Enzyme Inhibition and Medicinal Chemistry, 2023)
“And” between values parts separate entries of the source, which are not always exact repeats. Identical values can stand only once.

Experiments:
h3β-HSD2 = biological target: T1, h3β-HSD2 (Homo sapiens, UniProt P26439); assay: h3β-HSD2 activity, conversion of P5 to P4 in KGN cell homogenate; assay type: biochemical; conditions: for Residual h3β-HSD2 activity: 100 µM chemical, relative to DMSO control; for Mode action: human 3β-HSD2, vs. P5, mixed model and Lineweaver-Burk plot; for IC50: IC50, human 3β-HSD2, KGN cell homogenate, 0.2 µM P5, 0.2 mM NAD+, 30 min
T1 sequence (P26439 1-372): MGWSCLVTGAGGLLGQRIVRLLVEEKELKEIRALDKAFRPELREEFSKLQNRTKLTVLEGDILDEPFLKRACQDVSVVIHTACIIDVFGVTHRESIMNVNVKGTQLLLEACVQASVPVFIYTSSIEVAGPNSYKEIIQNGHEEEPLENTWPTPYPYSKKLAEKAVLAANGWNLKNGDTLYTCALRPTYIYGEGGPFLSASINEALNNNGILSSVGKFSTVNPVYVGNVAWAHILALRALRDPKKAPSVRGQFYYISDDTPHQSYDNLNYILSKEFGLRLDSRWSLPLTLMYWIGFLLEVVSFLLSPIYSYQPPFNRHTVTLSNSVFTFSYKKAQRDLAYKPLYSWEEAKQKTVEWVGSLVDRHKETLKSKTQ

r3β-HSD1 = biological target: T2, r3β-HSD1 (Rattus norvegicus, UniProt P22071); assay: r3β-HSD1 activity, conversion of P5 to P4 in rat testicular microsome; assay type: biochemical; conditions: for Residual r3β-HSD1 activity: 100 µM chemical, relative to DMSO control; for IC50: IC50, rat 3β-HSD1, testicular microsome, 0.2 µM P5, 0.2 mM NAD+, 30 min; for Mode action: rat 3β-HSD1, vs. P5, mixed model and Lineweaver-Burk plot; for increase of inhibitory effect relative to CUR: r3β-HSD1
T2 sequence (P22071 1-373): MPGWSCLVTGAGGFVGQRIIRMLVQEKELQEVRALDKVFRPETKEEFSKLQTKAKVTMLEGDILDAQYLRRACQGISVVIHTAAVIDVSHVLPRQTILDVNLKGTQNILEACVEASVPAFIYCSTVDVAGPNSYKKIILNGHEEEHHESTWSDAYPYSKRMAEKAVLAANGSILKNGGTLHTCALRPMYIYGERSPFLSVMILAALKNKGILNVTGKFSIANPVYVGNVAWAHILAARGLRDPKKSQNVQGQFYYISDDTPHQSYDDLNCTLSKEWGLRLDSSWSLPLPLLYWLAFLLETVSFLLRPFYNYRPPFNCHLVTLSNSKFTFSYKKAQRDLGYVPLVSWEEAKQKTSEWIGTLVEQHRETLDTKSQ
In short: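 Testes came from 90-day male Sprague-Dawley rats. Microsomes were isolated from homogenate in 0.25 M sucrose PBS (pH 7.2) by spins at 700, 14,500 and twice 105,000 ×g. Reactions used 5 µg microsomal protein, 0.2 µM P5 and 0.2 mM NAD+ in PBS for 30 min. […] P4 by HPLC-MS/MS with T-d5 internal standard; n = 4.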

human KGN cells = assay: P4 output in human KGN cells under basal and FSK-stimulated conditions; assay type: cell-based; conditions: basal condition, 24 h
In short: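 KGN human granulosa-like cells grown in DMEM/F12 with 10% FBS and 1% antibiotics at 37 °C, 5% CO2. Seeded at 1 × 10^6 cells/well and treated for 24 h with 0, 10, 20 or 40 µM test compound, either without forskolin (basal) or with 10 µM forskolin. P4 in the medium was quantified by HPLC-MS/MS. n = 4; one-way ANOVA with Dunnett's test vs control.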

human 11β-HSD2 = conditions: cited from earlier work
[1] = cited from earlier work
human 11β-HSD1 = conditions: cited from earlier work
human 17β-HSD3 = conditions: cited from earlier work
[2] = ref GuideChem; cited from earlier work

| SMILES | Km (h3β-HSD2; read-out: apparent Km, substrate P5, h3β-HSD2, Michaelis-Menten kinetics) | Km (r3β-HSD1; read-out: apparent Km, substrate P5, r3β-HSD1, Michaelis-Menten kinetics) | Residual h3β-HSD2 activity (h3β-HSD2) | Mode action (h3β-HSD2) | Ki (r3β-HSD1) | Residual r3β-HSD1 activity (r3β-HSD1) | IC50 (r3β-HSD1) | Mode action (r3β-HSD1) | IC50 (h3β-HSD2) | Ki (h3β-HSD2) | increase of inhibitory effect relative to CUR (r3β-HSD1) | lowest concentration that markedly decreased basal P4 output (human KGN cells) | IC50 (human 11β-HSD2) | clearance from the body [1] | IC50 (human 11β-HSD1) | IC50 (human 17β-HSD3) | higher potency to inhibit r3β-HSD1 than h3β-HSD2 (r3β-HSD1; r3β-HSD1 vs h3β-HSD2) | LogP [2] | half-lives [1] |
| --- | --- | --- | --- | --- | --- | --- | --- | --- | --- | --- | --- | --- | --- | --- | --- | --- | --- | --- | --- |
| COc1cc(/C=C/C(=O)CC(=O)/C=C/c2ccc(O)c(OC)c2)ccc1O [CUR, curcumin] |  |  | < 25 % of the control | Mixed | 4.21 µM | < 20 % of the control | 4.06 ± 1.1 µM | Mixed |  |  |  | 20 µM | ~14.5 µM and 10 to 15 µM | rapid clearance | ~10 µM and 10 to 15 µM | ~67.3 µM and > 50 µM | about 3 fold | 3.37 |  |
| COc1cc(CCC(O)CC(O)CCc2ccc(O)c(OC)c2)ccc1O (stereo not shown) [OHC, octahydrocurcumin] |  |  | ≥ 50 % of the control |  |  |  |  |  |  |  |  |  |  |  |  |  |  |  |  |
| O=C(/C=C/c1ccc(O)cc1)CC(=O)/C=C/c1ccc(O)cc1 [BDMC, bisdemethoxycurcumin] |  |  | < 25 % of the control | Competitive | 1.56 µM | < 20 % of the control | 1.22 ± 0.31 µM | Mixed | 1.68 ± 0.39 µM | 1.12 µM | 2 fold | 10 µM |  |  |  |  |  |  | 2 to 4 h |

Continued, in another order:

| Km (h3β-HSD2; read-out: apparent Km, substrate P5, h3β-HSD2, Michaelis-Menten kinetics) | Km (r3β-HSD1; read-out: apparent Km, substrate P5, r3β-HSD1, Michaelis-Menten kinetics) | Residual h3β-HSD2 activity (h3β-HSD2) | Mode action (h3β-HSD2) | Ki (r3β-HSD1) | Residual r3β-HSD1 activity (r3β-HSD1) | IC50 (r3β-HSD1) | Mode action (r3β-HSD1) | IC50 (h3β-HSD2) | Ki (h3β-HSD2) | increase of inhibitory effect relative to CUR (r3β-HSD1) | SMILES | lowest concentration that markedly decreased basal P4 output (human KGN cells) | IC50 (human 11β-HSD2) | clearance from the body [1] | IC50 (human 11β-HSD1) | IC50 (human 17β-HSD3) | higher potency to inhibit r3β-HSD1 than h3β-HSD2 (r3β-HSD1; r3β-HSD1 vs h3β-HSD2) | LogP [2] | half-lives [1] |
| --- | --- | --- | --- | --- | --- | --- | --- | --- | --- | --- | --- | --- | --- | --- | --- | --- | --- | --- | --- |
| 3.08 ± 0.81 µM | 0.32 ± 0.1 µM |  |  |  |  |  |  |  |  |  | CC(=O)[C@H]1CC[C@H]2[C@@H]3CC=C4C[C@@H](O)CC[C@]4(C)[C@H]3CC[C@]12C [P5, pregnenolone] |  |  |  |  |  |  |  |  |
|  |  | ≥ 50 % of the control |  |  | around 50 % of the control | 103 ± 11.6 µM |  | 109 ± 19.2 µM |  |  | COc1cc(CCC(=O)CC(=O)CCc2ccc(O)c(OC)c2)ccc1O [THC, tetrahydrocurcumin] |  |  |  |  |  |  | 3.691 |  |
|  |  | < 25 % of the control | Mixed | 2.18 µM | < 20 % of the control | 2.15 ± 0.27 µM | Mixed | 3.27 ± 0.38 µM | 3.85 µM | 1 fold | COc1cc(/C=C/C(O)=C/C(=O)/C=C/c2ccc(O)cc2)ccc1O [DMC, demethoxycurcumin] | 10 µM |  |  |  |  |  |  | 2 to 4 h |
